IC50 data for 17 molecules are collected here from ChEMBL document CHEMBL1127482 (J Med Chem, 1994).

pIC50: −log10 of the molar value. *1 amine or outer side, *2 acyl side, *3 side chain or, on linkers, in order; H or OH if unused. Where a SMILES comes first, the peptide text is derived from it. Bridges are numbered along the chain shown (N, C = ends). X1 = O=C(CC1(S[*:2])CCCCC1)[*:1]

Assay [1] deals with Integrin alpha-IIb/beta-3 (Homo sapiens, UniProt P05106+P08514). Kind of assay: Binding affinity against integrin alpha 2b-beta 3 in enzyme linked immunosorbent assay (ELISA). Format: protein-complex assay. Put shortly:
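Purified human platelet αIIbβ3 (from outdated platelets, octyl glucoside extract) in TBS with 20 mM octyl glucoside, 2 mM MgCl2 and 2 mM CaCl2 binds to plate-coated human fibrinogen (10 µg/mL in TBS) with 10-fold serial peptide dilutions for 3 h at room temperature. Bound receptor is detected with rabbit anti-αIIbβ3, then HRP anti-rabbit IgG, with o-phenylenediamine/H2O2 at pH 5.0. IC50 is reported.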

The species entered for assay [2] is Homo sapiens. In words: Inhibition of 10 uM ADP induced platelet aggregation in human platelet rich citreated plasma (PRP). Format: functional. Put shortly:
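Aggregation is read as the increase in light transmission in an aggregometer, with platelets used within 3 h of collection. IC50 comes from regression of dose-response curves for inhibition of maximal aggregation, adjusted against a standard run in each experiment.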

The target of assay [3] is Integrin alpha-5/beta-1 (Homo sapiens, UniProt P05556+P08648). Kind of assay: Binding affinity against integrin alpha5-beta1 in enzyme linked immunosorbent assay (ELISA). Format: protein-complex assay.
For assay [4], the target named is Integrin alpha-V/beta-5 (Homo sapiens, UniProt P06756+P18084). In words: Binding affinity against integrin alpha V-beta5 in enzyme linked immunosorbent assay (ELISA). Format: protein-complex assay. Put shortly: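 It is added to wells coated with human vitronectin in 0.1 M carbonate, pH 9.6, with 10-fold serial peptide dilutions for 3 h at room temperature. Detection uses rabbit anti-VnR, HRP anti-rabbit IgG and o-phenylenediamine/H2O2.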
On the technique in general: ELISA stands for enzyme-linked immunosorbent assay.

Chain of Integrin alpha-IIb/beta-3 (P05106 27-788 limits assumed): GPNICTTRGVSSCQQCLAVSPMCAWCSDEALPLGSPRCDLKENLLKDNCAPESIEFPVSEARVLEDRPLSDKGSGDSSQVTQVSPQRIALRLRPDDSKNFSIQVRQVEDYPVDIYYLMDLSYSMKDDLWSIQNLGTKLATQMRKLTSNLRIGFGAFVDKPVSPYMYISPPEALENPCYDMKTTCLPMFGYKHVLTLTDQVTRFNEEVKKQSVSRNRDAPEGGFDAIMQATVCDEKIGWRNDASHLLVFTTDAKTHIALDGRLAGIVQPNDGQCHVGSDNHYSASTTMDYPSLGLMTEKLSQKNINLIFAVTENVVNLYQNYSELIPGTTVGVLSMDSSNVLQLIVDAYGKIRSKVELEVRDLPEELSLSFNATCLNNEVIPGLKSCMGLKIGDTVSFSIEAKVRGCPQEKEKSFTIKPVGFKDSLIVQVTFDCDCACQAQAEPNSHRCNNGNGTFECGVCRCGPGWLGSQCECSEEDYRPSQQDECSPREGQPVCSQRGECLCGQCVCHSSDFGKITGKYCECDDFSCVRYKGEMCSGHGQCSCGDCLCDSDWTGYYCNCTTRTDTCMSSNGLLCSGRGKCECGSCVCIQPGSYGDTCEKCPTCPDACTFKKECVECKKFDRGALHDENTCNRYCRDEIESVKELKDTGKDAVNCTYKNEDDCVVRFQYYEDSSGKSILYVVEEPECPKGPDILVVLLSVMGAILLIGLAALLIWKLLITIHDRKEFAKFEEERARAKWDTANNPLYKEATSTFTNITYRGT
Chain of Integrin alpha-IIb/beta-3 (P08514 32-887 limits assumed): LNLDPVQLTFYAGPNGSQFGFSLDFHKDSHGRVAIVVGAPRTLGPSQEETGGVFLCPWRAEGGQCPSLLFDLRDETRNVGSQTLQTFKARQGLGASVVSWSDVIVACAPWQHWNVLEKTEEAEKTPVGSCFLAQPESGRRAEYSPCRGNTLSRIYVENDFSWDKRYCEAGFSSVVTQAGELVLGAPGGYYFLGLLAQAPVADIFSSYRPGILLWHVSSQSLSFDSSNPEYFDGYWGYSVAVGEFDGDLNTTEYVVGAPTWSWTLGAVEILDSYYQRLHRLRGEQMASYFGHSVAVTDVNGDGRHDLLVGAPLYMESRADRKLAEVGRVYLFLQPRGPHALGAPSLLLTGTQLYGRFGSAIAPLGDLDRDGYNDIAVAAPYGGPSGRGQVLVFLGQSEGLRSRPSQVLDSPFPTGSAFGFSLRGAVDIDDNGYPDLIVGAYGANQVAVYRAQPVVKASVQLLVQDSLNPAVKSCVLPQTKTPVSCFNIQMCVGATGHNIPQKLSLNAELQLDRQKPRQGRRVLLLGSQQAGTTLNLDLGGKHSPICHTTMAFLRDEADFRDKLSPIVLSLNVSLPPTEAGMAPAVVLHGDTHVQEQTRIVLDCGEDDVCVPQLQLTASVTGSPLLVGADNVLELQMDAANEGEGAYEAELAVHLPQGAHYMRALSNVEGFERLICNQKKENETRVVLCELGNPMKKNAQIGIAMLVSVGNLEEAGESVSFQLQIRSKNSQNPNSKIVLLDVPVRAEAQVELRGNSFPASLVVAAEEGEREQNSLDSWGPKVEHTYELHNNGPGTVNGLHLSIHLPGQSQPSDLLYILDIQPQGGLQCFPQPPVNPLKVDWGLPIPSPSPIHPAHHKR
Chain of Integrin alpha-IIb/beta-3 (P08514 891-1039 limits assumed): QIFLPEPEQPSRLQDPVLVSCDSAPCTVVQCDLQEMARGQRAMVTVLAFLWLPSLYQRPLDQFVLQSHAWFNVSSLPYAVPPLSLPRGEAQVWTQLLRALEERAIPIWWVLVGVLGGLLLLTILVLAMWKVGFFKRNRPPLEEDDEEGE
Chain of Integrin alpha-V/beta-5 (P06756 31-889 limits assumed): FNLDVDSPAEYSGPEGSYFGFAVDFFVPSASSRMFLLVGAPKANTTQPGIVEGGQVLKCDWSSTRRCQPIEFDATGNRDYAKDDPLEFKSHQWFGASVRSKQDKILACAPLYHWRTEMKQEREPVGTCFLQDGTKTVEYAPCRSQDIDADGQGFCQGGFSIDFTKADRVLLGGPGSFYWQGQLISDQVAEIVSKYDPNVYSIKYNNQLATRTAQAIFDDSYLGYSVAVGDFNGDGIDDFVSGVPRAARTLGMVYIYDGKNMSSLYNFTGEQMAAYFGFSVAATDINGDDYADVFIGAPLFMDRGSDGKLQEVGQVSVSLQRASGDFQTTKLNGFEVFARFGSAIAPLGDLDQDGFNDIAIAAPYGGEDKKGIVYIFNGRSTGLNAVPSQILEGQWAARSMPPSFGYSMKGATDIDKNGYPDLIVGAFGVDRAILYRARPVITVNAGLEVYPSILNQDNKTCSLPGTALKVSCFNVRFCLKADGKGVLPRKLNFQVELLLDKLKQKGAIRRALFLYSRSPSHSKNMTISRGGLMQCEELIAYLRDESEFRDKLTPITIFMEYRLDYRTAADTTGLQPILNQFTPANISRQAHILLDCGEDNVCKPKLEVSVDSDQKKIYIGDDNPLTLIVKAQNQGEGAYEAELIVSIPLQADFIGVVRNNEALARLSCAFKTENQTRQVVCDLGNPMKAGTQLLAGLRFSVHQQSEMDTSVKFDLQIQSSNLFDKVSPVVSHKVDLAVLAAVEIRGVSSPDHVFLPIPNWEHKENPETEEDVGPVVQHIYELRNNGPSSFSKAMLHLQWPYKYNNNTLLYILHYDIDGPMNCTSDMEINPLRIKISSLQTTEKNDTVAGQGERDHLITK
Chain of Integrin alpha-V/beta-5 (P06756 891-1048 limits assumed): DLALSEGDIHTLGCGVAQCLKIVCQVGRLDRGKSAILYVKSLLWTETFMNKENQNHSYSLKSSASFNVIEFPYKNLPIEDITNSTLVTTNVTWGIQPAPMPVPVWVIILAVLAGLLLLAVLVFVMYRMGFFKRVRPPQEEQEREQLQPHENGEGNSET
Chain of Integrin alpha-V/beta-5 (P18084 24-799 limits assumed): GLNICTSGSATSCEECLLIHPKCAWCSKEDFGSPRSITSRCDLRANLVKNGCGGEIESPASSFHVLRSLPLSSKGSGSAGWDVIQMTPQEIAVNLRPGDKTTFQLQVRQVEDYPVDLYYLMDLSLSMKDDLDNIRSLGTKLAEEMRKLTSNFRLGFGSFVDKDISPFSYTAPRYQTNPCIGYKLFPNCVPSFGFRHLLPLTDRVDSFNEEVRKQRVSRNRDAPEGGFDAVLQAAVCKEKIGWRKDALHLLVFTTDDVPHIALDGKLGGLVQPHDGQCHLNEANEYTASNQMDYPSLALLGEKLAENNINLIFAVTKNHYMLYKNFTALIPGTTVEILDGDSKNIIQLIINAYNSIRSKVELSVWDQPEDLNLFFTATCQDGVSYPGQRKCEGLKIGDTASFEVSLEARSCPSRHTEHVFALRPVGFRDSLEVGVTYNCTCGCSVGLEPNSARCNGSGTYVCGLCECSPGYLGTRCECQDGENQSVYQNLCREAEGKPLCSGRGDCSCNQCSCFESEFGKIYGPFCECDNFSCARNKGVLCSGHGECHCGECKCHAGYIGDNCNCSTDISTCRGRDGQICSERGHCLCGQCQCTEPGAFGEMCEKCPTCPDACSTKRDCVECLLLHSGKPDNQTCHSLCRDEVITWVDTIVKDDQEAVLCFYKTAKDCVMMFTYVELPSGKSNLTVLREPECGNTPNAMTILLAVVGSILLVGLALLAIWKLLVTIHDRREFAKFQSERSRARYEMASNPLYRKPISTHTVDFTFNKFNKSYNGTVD

The pIC50 is the negative decadic logarithm of the IC50, by convention in mol/L. Low values mean a high IC50, high ones a low IC50. Consider `CCCCOc1ccc(C[C@@H]2NC(=O)[C@H](CC(=O)O)NC(=O)CNC(=O)[C@H](CCCNC(=N)N)NC(=O)[C@H](Cc3c[nH]cn3)NC(=O)CNC(=O)[C@@H](NC(=O)[C@@H](N)CCCNC(=N)N)C3(CCCCC3)SSC[C@@H](C(=O)N[C@@H](CCCNC(=N)N)C(=O)O)NC(=O)[C@H](CCCNC(=N)N)NC2=O)cc1`, for which the pIC50 is 7.52 in assay [1] and 6.46 in assay [2].
Take `N=C(N)NCCC[C@H](NC(=O)[C@@H]1CSSC2(CCCCC2)[C@H](NC(=O)[C@@H](N)CCCNC(=N)N)C(=O)NCC(=O)N[C@@H](Cc2c[nH]cn2)C(=O)N[C@@H](CCCNC(=N)N)C(=O)NCC(=O)N[C@@H](CC(=O)O)C(=O)N[C@@H](Cc2ccc(Cl)cc2)C(=O)N[C@@H](CCCNC(=N)N)C(=O)N1)C(=O)O`: the pIC50 in assay [3] was 6.06; in assay [4], 4.82; in assay [2] it was 6.14.
Turning to `N=C(N)NCCC[C@H](NC(=O)[C@@H]1CSSC2(CCCCC2)[C@H](NC(=O)[C@@H](N)CCCNC(=N)N)C(=O)NCC(=O)N[C@@H](Cc2c[nH]cn2)C(=O)N[C@@H](CCCNC(=N)N)C(=O)NCC(=O)N[C@@H](CC(=O)O)C(=O)N[C@@H](Cc2ccc(I)cc2)C(=O)N[C@@H](CCCNC(=N)N)C(=O)N1)C(=O)O`, the negative logarithm of the IC50 (pIC50) in assay [3] is 5.38; in assay [4], 5.39; in assay [1], 8.00.
As to `NC(N)=NCCC[C@H](NC(=O)[C@@H]1CSSC2(CCCCC2)[C@H](NC(=O)[C@@H](N)CCCN=C(N)N)C(=O)NCC(=O)N[C@@H](Cc2c[nH]cn2)C(=O)N[C@@H](CCCN=C(N)N)C(=O)NCC(=O)N[C@@H](CC(=O)O)C(=O)N[C@@H](Cc2ccccc2)C(=O)N[C@@H](CCCN=C(N)N)C(=O)N1)C(=O)O`, the pIC50 in assay [1] was 7.40; in assay [2], 6.21.
As for `COc1ccc(C[C@@H]2NC(=O)[C@H](CC(=O)O)NC(=O)CNC(=O)[C@H](CCCNC(=N)N)NC(=O)[C@H](Cc3c[nH]cn3)NC(=O)CNC(=O)[C@@H](NC(=O)[C@@H](N)CCCNC(=N)N)C3(CCCCC3)SSC[C@@H](C(=O)N[C@@H](CCCNC(=N)N)C(=O)O)NC(=O)[C@H](CCCNC(=N)N)NC2=O)cc1`, the results for the pIC50 in assay [3], in assay [4] and in assay [1] were 6.01, 5.98 and 7.70, respectively.
Consider `COc1ccc(C[C@@H]2NC(=O)[C@H](CC(=O)O)NC(=O)CNC(=O)[C@H](CCCN=C(N)N)NC(=O)[C@H](Cc3c[nH]cn3)NC(=O)[C@H](CCCN=C(N)N)NC(=O)[C@@H](NC(=O)[C@@H](N)CCCN=C(N)N)C3(CCCCC3)SSC[C@@H](C(=O)N[C@@H](CCCN=C(N)N)C(=O)O)NC(=O)[C@H](CCCN=C(N)N)NC2=O)cc1`, for which the pIC50 in assay [1] was 7.15; in assay [2] it was 6.36.
As for `CC(C)C[C@@H]1NC(=O)[C@H](CC(=O)O)NC(=O)CNC(=O)[C@H](CCCNC(=N)N)NC(=O)[C@H](Cc2c[nH]cn2)NC(=O)CNC(=O)[C@@H](NC(=O)[C@@H](N)CCCNC(=N)N)C2(CCCC2)SSC[C@@H](C(=O)N[C@@H](CCCNC(=N)N)C(=O)O)NC(=O)[C@H](CCCNC(=N)N)NC1=O`, the pIC50 in assay [4] was 6.47; in assay [1] it was 7.52; in assay [2], 5.39.
`CC(=O)N[C@H]1CSSC[C@@H](C(N)=O)NC(=O)[C@H](CCCN=C(N)N)NC(=O)[C@H](Cc2ccc([N+](=O)[O-])cc2)NC(=O)[C@H](CC(=O)O)NC(=O)CNC(=O)[C@H](CCCN=C(N)N)NC(=O)[C@@H]2CCCN2C(=O)[C@H](CC(N)=O)NC1=O`: the negative logarithm of the IC50 (pIC50) is 5.32 in assay [4], 7.77 in assay [1] and 6.08 in assay [2].
With `NC(N)=NCCC[C@H](NC(=O)[C@@H]1CSSC2(CCCCC2)[C@H](NC(=O)[C@@H](N)CCCN=C(N)N)C(=O)NCC(=O)N[C@@H](Cc2c[nH]cn2)C(=O)N[C@@H](CCCN=C(N)N)C(=O)NCC(=O)N[C@@H](CC(=O)O)C(=O)N[C@@H](Cc2ccc3ccccc3c2)C(=O)N[C@@H](CCCN=C(N)N)C(=O)N1)C(=O)O`, the pIC50 was 5.11 in assay [3], 7.15 in assay [1] and 6.36 in assay [2].
In the case of `NC(N)=NCCC[C@H](NC(=O)[C@@H]1CSSC2(CCCCC2)[C@H](NC(=O)[C@@H](N)CCCN=C(N)N)C(=O)NCC(=O)N[C@@H](Cc2c[nH]cn2)C(=O)N[C@@H](CCCN=C(N)N)C(=O)NCC(=O)N[C@@H](CC(=O)O)C(=O)N[C@@H](c2ccccc2)C(=O)N[C@@H](CCCN=C(N)N)C(=O)N1)C(=O)O`, the results for the pIC50 in assay [1] and in assay [2] were 7.70 and 6.17, respectively.
For the molecule `CC(C)C[C@@H]1NC(=O)[C@H](CC(=O)O)NC(=O)CNC(=O)[C@H](CCCNC(=N)N)NC(=O)[C@H](Cc2c[nH]cn2)NC(=O)CNC(=O)[C@@H](NC(=O)[C@@H](N)CCCNC(=N)N)C(C)(C)SSC[C@@H](C(=O)N[C@@H](CCCNC(=N)N)C(=O)O)NC(=O)[C@H](CCCNC(=N)N)NC1=O`, the values for the pIC50 in assay [4], in assay [1] and in assay [2] were 5.31, 7.40 and 5.02, respectively.
The corresponding values for `CC(C)C[C@@H]1NC(=O)[C@H](CC(=O)O)NC(=O)CNC(=O)[C@H](CCCNC(=N)N)NC(=O)[C@H](Cc2c[nH]cn2)NC(=O)CNC(=O)[C@@H](NC(=O)[C@@H](N)CCCNC(=N)N)C2(CCCCC2)SSC[C@@H](C(=O)N[C@@H](CCCNC(=N)N)C(=O)O)NC(=O)[C@H](CCCNC(=N)N)NC1=O` are 5.80, 6.40 and 5.52.
On to `CCCCOc1ccc(C[C@@H]2NC(=O)[C@H](CC(=O)O)NC(=O)CNC(=O)[C@H](CCCNC(=N)N)NC(=O)[C@@H]3CCCN3C(=O)[C@H]([C@@H](C)CC)NC(=O)[C@@H](NC(C)=O)CSSC[C@@H](C(N)=O)NC(=O)[C@H](CCCNC(=N)N)NC2=O)cc1`, for which the pIC50 in assay [3] is 5.22; in assay [4], below 5.00; in assay [1], 7.80.
Take `CC(C)C[C@@H]1NC(=O)[C@H](CC(=O)O)NC(=O)CNC(=O)[C@H](CCCNC(=N)N)NC(=O)[C@H](Cc2c[nH]cn2)NC(=O)CNC(=O)[C@H](NC(=O)[C@@H](N)CCCNC(=N)N)C(C)(C)SSC[C@@H](C(=O)N[C@@H](CCCNC(=N)N)C(=O)O)NC(=O)[C@H](CCCNC(=N)N)NC1=O`: the figures for the pIC50 in assay [4], in assay [1] and in assay [2] were 5.00, 6.82 and 5.39, respectively.
Take `CC[C@H](C)[C@@H]1NC(=O)[C@H](NC(C)=O)C(C)(C)SSC[C@@H](C(N)=O)NC(=O)[C@H](CCCNC(=N)N)NC(=O)[C@H](Cc2ccc(OC)cc2)NC(=O)[C@H](CC(=O)O)NC(=O)CNC(=O)[C@H](CCCNC(=N)N)NC(=O)[C@@H]2CCCN2C1=O`: the figures for the pIC50 in assay [1] and in assay [2] were 8.70 and 6.55, respectively.
For `CC(C)C[C@@H]1NC(=O)[C@H](CC(=O)O)NC(=O)CNC(=O)[C@H](CCCNC(=N)N)NC(=O)[C@H](Cc2c[nH]cn2)NC(=O)CNC(=O)CC2(CCCCC2)SSC[C@@H](C(=O)N[C@@H](C)C(=O)O)NC(=O)[C@H](CCCNC(=N)N)NC1=O` (GHRGDLRCA-OH; linker N-8 via X1), the pIC50 was 5.00 in assay [4], 7.70 in assay [1] and 5.23 in assay [2].
In assay [1], `CC(C)C[C@@H]1NC(=O)[C@H](CC(=O)O)NC(=O)CNC(=O)[C@H](CCCNC(=N)N)NC(=O)[C@H](Cc2c[nH]cn2)NC(=O)CNC(=O)[C@H](NC(=O)CN)C(C)(C)SSC[C@@H](C(=O)N[C@@H](C)C(=O)O)NC(=O)[C@H](CCCNC(=N)N)NC1=O` (stereo in doubt; 2) gave a negative logarithm of the IC50 (pIC50) of 6.82.
